# From ChEMBL document CHEMBL4390663, “Cationic biaryl 1,2,3-triazolyl peptidomimetic amphiphiles: synthesis, antibacterial evaluation and preliminary mechanism of action studies” (Eur J Med Chem, 2019)
# Columns and labels:
# [1] = tested on: Clostridioides difficile; assay: Antibacterial activity against Clostridium difficile NSW132 RT027 incubated for 48 hrs by CLSI method; format: functional; details: NSW132 RT027, 48 h
# Procedure, shortened: (§1)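 Broth microdilution per CLSI anaerobe method in pre-reduced (2-4 h) Brucella broth with haemin and vitamin K, 35 °C anaerobically for 48 h. Compounds from 5 mg/mL DMSO stocks, twofold dilutions in water mixed with double-strength broth; final 0.25–128 μg/mL. […] Triplicate; modal MIC read visually as lowest concentration inhibiting growth.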
# [2] = tested on: Escherichia coli; assay: Antibacterial activity against Escherichia coli ATCC 25922 incubated for 18 hrs by CLSI method; format: functional; details: ATCC 25922, 18 h
# Procedure, shortened: (§2)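 Screen run by CO-ADD: mid-log cultures in cation-adjusted MHB, 5 × 10^5 CFU/mL, compounds at up to 32 μg/mL in 1:2 serial dilutions (8 steps), final DMSO ≤0.5%, duplicate. 37 °C for 18 h without shaking; OD600 read against media-only and untreated-bacteria references. MIC = lowest concentration giving ≥80% inhibition; colistin standard.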
# [3] = tested on: Klebsiella pneumoniae; assay: Antibacterial activity against Klebsiella pneumoniae 700603 incubated for 18 hrs by CLSI method; format: functional; details: Klebsiella pneumoniae, 700603, 18 h; procedure, shortened: as §2
# [4] = tested on: Clostridioides difficile; assay: Antibacterial activity against Clostridium difficile ATCC 700057 incubated for 48 hrs by CLSI method; format: functional; details: ATCC 700057, 48 h; procedure, shortened: as §1
# [5] = tested on: Pseudomonas aeruginosa; assay: Antimicrobial activity against Pseudomonas aeruginosa ATCC 27853 incubated for 18 hrs by CLSI method; format: functional; details: ATCC 27853, 18 h; procedure, shortened: as §2
# [6] = tested on: Staphylococcus aureus; assay: Antimicrobial activity against Staphylococcus aureus ATCC 43300 incubated for 18 hrs by CLSI method; format: functional; details: ATCC 43300, 18 h
# [7] = tested on: Streptococcus pneumoniae; assay: Antibacterial activity against Streptococcus pneumoniae ATCC 49619 incubated for 24 hrs by CLSI method; format: functional; details: ATCC 49619, 24 h
# Procedure, shortened: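 CLSI broth microdilution in MHB with 2.5% lysed horse blood, 5% CO2, 35 °C, 24 h. Compounds from 5 mg/mL DMSO stocks diluted in water plus double-strength broth; final 0.25–128 μg/mL. […] Triplicate; modal MIC read visually as lowest growth-inhibiting concentration.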
# [8] = Haemolytic activity in sheep erythrocytes at 50 ug/ml incubated for 2 hrs under shaking condition relative to control; format: ADME, cell-based, Ovis aries, Erythrocyte; details: read-out: Activity
# Procedure, shortened: (§3)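 Compounds in PBS mixed with washed sheep erythrocytes (2% final) at 5 or 50 μg/mL, rocked 2 h at 37 °C, centrifuged; supernatant absorbance at 540 nm. PBS-only value subtracted, then expressed relative to water lysis (100%). Triplicate, means reported.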
# [9] = tested on: Staphylococcus aureus; assay: Antimicrobial activity against Staphylococcus aureus ATCC 29213 incubated for 24 hrs by CLSI method; format: functional; details: ATCC 29213, 24 h
# Procedure, shortened: (§4)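 Broth microdilution per CLSI aerobic guidance in Mueller Hinton broth, ambient air, 35 °C for 24 h. DMSO stocks were diluted in water, then serially diluted with double-strength broth inoculum added, for final 0.25–128 μg/mL. […] MIC was read visually as the lowest concentration inhibiting growth; the modal value of triplicates was recorded.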
# [10] = tested on: Staphylococcus aureus; assay: Antibacterial activity against methicillin-resistant Staphylococcus aureus NCTC 10442 incubated for 24 hrs by CLSI method; format: functional; details: NCTC 10442, 24 h; procedure, shortened: as §4
# [11] = tested on: Enterococcus faecalis; assay: Antibacterial activity against Enterococcus faecalis ATCC 29212 incubated for 24 hrs by CLSI method; format: functional; details: ATCC 29212, 24 h
# [12] = tested on: Acinetobacter baumannii; assay: Antimicrobial activity against Acinetobacter baumannii ATCC 19606 incubated for 18 hrs by CLSI method; format: functional; details: ATCC 19606 = CIP 70.34 = JCM 6841, 18 h; procedure, shortened: as §2
# [13] = Cytotoxicity against human HEK293 cells assessed as reduction in cell growth incubated for 20 hrs by resazurin dye-based fluorometric assay
# Procedure, shortened: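 HEK293 cells, 5000 per well in DMEM + 10% FBS, exposed to compounds (top 32 μg/mL, 1:2 serial dilution ×8, ≤0.5% DMSO, duplicate) for 20 h at 37 °C, 5% CO2. Resazurin added (2.3 μg/mL final), 3 h further; fluorescence ex 560/em 590 nm. CC50 from sigmoidal dose-response fit against log concentration; tamoxifen standard.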
# [14] = tested on: Staphylococcus aureus; assay: Antimicrobial activity against methicillin-resistant Staphylococcus aureus ATCC 43300 incubated for 18 hrs by CLSI method; format: functional; details: ATCC 43300, 18 h
# [15] = tested on: Staphylococcus aureus; assay: Antimicrobial activity against methicillin-resistant Staphylococcus aureus clinical isolate incubated for 18 hrs by CLSI method; format: functional
# [16] = tested on: Staphylococcus aureus; assay: Antimicrobial activity against glycopeptide intermediate susceptible Staphylococcus aureus NRS17 incubated for 18 hrs by CLSI method; format: functional; details: NRS17, 18 h
# [17] = tested on: Staphylococcus aureus; assay: Antimicrobial activity against glycopeptide intermediate susceptible/methicillin-resistant Staphylococcus aureus NRS1 incubated for 18 hrs by CLSI method; format: functional; details: NRS1, 18 h
# [18] = tested on: Staphylococcus aureus; assay: Antimicrobial activity against methicillin-resistant Staphylococcus aureus clinical isolate with reduced daptomycin susceptibility incubated for 18 hrs by CLSI method; format: functional
# [19] = tested on: Staphylococcus aureus; assay: Antimicrobial activity against vancomycin resistant Staphylococcus aureus NARSA VRS10 incubated for 18 hrs by CLSI method; format: functional; details: NARSA VRS10, 18 h
# [20] = tested on: Streptococcus pneumoniae; assay: Antibacterial activity against MDR Streptococcus pneumoniae ATCC 700677 incubated for 18 hrs by CLSI method; format: functional; details: ATCC 700677, 18 h
# [21] = tested on: Enterococcus faecalis; assay: Antimicrobial activity against vancomycin-resistant Enterococcus faecalis clinical isolate incubated for 18 hrs by CLSI method; format: functional
# [22] = Haemolytic activity in sheep erythrocytes at 5 ug/ml incubated for 2 hrs under shaking condition relative to control; format: ADME, cell-based, Ovis aries, Erythrocyte; details: read-out: Activity; procedure, shortened: as §3
# [23] = tested on: Staphylococcus aureus; assay: Bactericidal activity against exponential phase of Staphylococcus aureus ATCC 29213 assessed as reduction in bacterial count at 64 ug/ml measured at <= 30 mins by time-kill kinetics assay relative to control; format: functional
# [24] = tested on: Escherichia coli; assay: Bactericidal activity against exponential phase of Escherichia coli NCTC 10418 assessed as reduction in bacterial count at 64 ug/ml measured at <= 120 mins by time-kill kinetics assay relative to control; format: functional
# [25] = tested on: Staphylococcus aureus; assay: Induction of cytoplasmic membrane depolarization in Staphylococcus aureus ATCC 29213 at 32 ug/ml incubated for 30 mins by diSC35 staining based fluorescence assay relative to control; format: functional
# Procedure, shortened: (§5)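 Mid-log cells (1.5 McFarland) loaded with 4 µM diSC3(5) in the dark at room temperature: S. aureus in PBS 30 min; E. coli in 5 mM HEPES/20 mM glucose pH 7.2 for 60 min, then 100 mM KCl and 0.5 mM EDTA. Baseline fluorescence (ex 620/em 670 nm) ~8 min, then compound added (final 32 µg/mL S. aureus, 64 µg/mL E. coli), tracked ~30 min.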
# [26] = tested on: Escherichia coli; assay: Induction of cytoplasmic membrane depolarization in Escherichia coli NCTC 10418 at 64 ug/ml incubated for 30 mins by diSC35 staining based fluorescence assay relative to control; format: functional; procedure, shortened: as §5
# [27] = tested on: Staphylococcus aureus; assay: Induction of plasma membrane permeabilization in Staphylococcus aureus ATCC 29213 at 32 ug/ml measured for 30 mins by propidium iodide staining based fluorescence assay relative to control; format: functional
# Procedure, shortened: (§6)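 Mid-log cells (1.5 McFarland) with 4 µM propidium iodide, dark, room temperature: S. aureus in PBS 30 min; E. coli in 5 mM HEPES/20 mM glucose pH 7.2 for 60 min, then 100 mM KCl and 0.5 mM EDTA. Fluorescence (ex 544/em 615 nm) read ~8 min baseline, then ~30 min after compound at 32 µg/mL final.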
# [28] = tested on: Escherichia coli; assay: Induction of plasma membrane permeabilization in Escherichia coli NCTC 10418 at 32 ug/ml measured for 30 mins by propidium iodide staining based fluorescence assay relative to control; format: functional; procedure, shortened: as §6
# [29] = tested on: Staphylococcus aureus; assay: Bactericidal activity against exponential phase of Staphylococcus aureus ATCC 29213 assessed as reduction in bacterial count at 64 ug/ml measured at 2 hrs by time-kill kinetics assay; format: functional
compound,measurement,setting,value
CC(C)CCOc1ccc2ccccc2c1-c1c(OCc2cn(C[C@@H](CCCCN)NC(=O)[C@@H](CCCNC(=N)N)NC(=O)CCc3ccccc3)nn2)ccc2ccccc12.Cl.Cl,MIC,[1],32 µg/mL
same,MIC,[2],8 µg/mL
same,MIC,[3],32 µg/mL
same,MIC,[4],16 µg/mL
same,MIC,[5],16 µg/mL
same,MIC,[6],2 µg/mL
same,MIC,[7],4 µg/mL
same,"hemolysis at 2 h, 50 ug/ml",[8],94.2%
same,MIC,[9],4 µg/mL
same,MIC,[10],4 µg/mL
same,MIC,[11],4 µg/mL
same,MIC,[12],32 µg/mL
same,CC50 at 20 h,[13],27.4 µg/mL
same,MIC,[14],1 to 2 µg/mL
same,MIC,[15],4 µg/mL
same,MIC,[16],2 µg/mL
same,MIC,[17],2 to 4 µg/mL
same,MIC,[18],2 to 4 µg/mL
same,MIC,[19],2 µg/mL
same,MIC,[20],1 to 2 µg/mL
same,MIC,[21],2 µg/mL
same,"hemolysis at 2 h, 5 ug/ml",[22],1.1%
same,Activity,[23],>=3 log10CFU/ml
same,Activity,[24],>=3 log10CFU/ml
same,Activity,[25],120 - 180%
same,Activity,[26],460 - 900%
same,Activity,[27],600%
same,Activity,[28],25 - 40%
same,Activity,[29],< 1000 CFU/mL
